From ChEMBL document CHEMBL1765072, “Inhibition of amyloidogenesis by nonsteroidal anti-inflammatory drugs and their hybrid nitrates” (J Med Chem, 2011)

Key:
[1] = Cytotoxicity against mouse RAW264.7 cells assessed as cell viability at 10 uM after 24 hrs by MTT assay relative to control; type: cell-based; conditions: read-out: Activity
Summary of the method: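 RAW 264.7 cells given 0.5 mg/ml MTT in medium for 4 h, washed with PBS; formazan dissolved in DMSO, shaken 30 min, absorbance read at 570 nm against a 630 nm reference. Viability expressed relative to DMSO control.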

N2a (Mus musculus) = test: Cytotoxicity against mouse N2a/APPsw cells assessed as cell viability at 1 uM after 24 hrs by MTT assay relative to control
N2a = test: Antiamyloidogenic activity in mouse N2A cells transfected with human APP Swedish mutant assessed as amyloid beta (1 to 42) level at 1 uM after 24 hrs by ELISA relative to control
RAW264.7 = test: Antiinflammatory activity against mouse RAW264.7 cells assessed as LPS-induced nitrate production at 10 uM treated 30 mins before LPS challenge measured after 24 hrs by Griess reagent method relative to control

SMILES	viability at 24 h, 10 µM [1]	viability at 24 h, 1 µM (N2a (Mus musculus))	level, % of control at 1 µM (N2a)	level, % of control at 10 µM (RAW264.7)
CCC(C#N)(CC)c1ccc(-c2cccc3ccccc23)c(F)c1	107%	91.6%	105%	91.3%
O=C(O)CC1=C/C(=C/c2ccc(C(F)(F)F)cc2)c2ccc(F)cc21	100%		91%	29.2%
NC(=O)C(F)c1ccc(-c2ccc(F)cc2)c(F)c1 (centres undefined)	90.6%	69.1%		74.7%
N#CC(F)c1ccc(-c2ccccc2)c(F)c1 (centres undefined)		93.1%	65.6%	
O=C(O)C(O)c1ccc(-c2ccc(F)cc2)c(F)c1 (centres undefined)	102%	99.7%	106%	76.3%
O=C(O)C(F)c1ccc(-c2ccccc2)c(F)c1 (centres undefined)	92.7%	98.7%	91.8%	81.5%
NC(=O)C(F)(F)c1ccc(-c2ccc(F)cc2)c(F)c1	98.8%	95.9%	109%	84.1%
CSc1ccc(/C=C2/C=C(CC(=O)NCc3ccccc3)c3cc(F)ccc32)cc1	100%		94.5%	58.4%
CCC(C#N)(CC)c1ccc(-c2ccccc2)c(F)c1		97.3%	125%	
O=C(O)CC1=C/C(=C/c2ccc(SC(F)(F)F)cc2)c2ccc(F)cc21	104%		99.4%	1.7%
CC(F)(C(=O)O)c1ccc(-c2ccccc2)c(F)c1 (centres undefined)	99.7%	101%	98.8%	80.8%
CCC(CC)(C(=O)O)c1ccc(-c2ccccc2)c(F)c1		95.5%	124%	
C[S+]([O-])c1ccc(/C=C2/C=C(CC(=O)O)c3cc(F)ccc32)cc1 (centres undefined)	104%		95%	91.6%
O=C(O)C(O)c1ccc(-c2ccccc2)c(F)c1 (centres undefined)	89.1%	101%	82.5%	59%
NC(=O)C(F)c1ccc(-c2ccccc2)c(F)c1 (centres undefined)		103%	101%	
COc1ccc2c(c1)c(CC(=O)NCCc1cccnc1)c(C)n2C(=O)c1ccc(Cl)cc1	95.6%		135%	100%
NC(=O)C(F)(F)c1ccc(-c2ccccc2)c(F)c1	100%	102%	115%	82.2%
COc1ccc2c(c1)c(CNCCO)c(C)n2C(=O)c1ccc(Cl)cc1	100%		118%	52.5%
N#CC(F)c1ccc(-c2ccc(F)cc2)c(F)c1 (centres undefined)	84.5%	69.4%		65.3%
CSc1ccc(/C=C2/C(C)=C(CC(=O)O)c3cc(F)ccc32)cc1 [SULINDAC SULFIDE]			82.6%	
COc1ccc2c(c1)c(CC(=O)Nc1ccc(Cl)cc1)c(C)n2C(=O)c1ccc(Cl)cc1	92.2%		295%	68.6%
N#CC(F)(F)c1ccc(-c2ccc(F)cc2)c(F)c1	98.2%	98.2%	125%	75.7%
COc1ccc2c(c1)c(CC(=O)O)cn2C(=O)c1ccc(Cl)cc1	97.9%		102%	65.9%
CCNC(=O)CC1=C/C(=C/c2ccc(SC)cc2)c2ccc(F)cc21	104%		95.7%	80.4%
